# Active and inactive are the calls of the source. The calls are words filed in the database; no cut-off is given here.
# How the values were obtained:
# [1] = system: Staphylococcus epidermidis; assay: Phototoxicity against Staphylococcus epidermidis 1457 grown as biofilms assessed as dead cells incubated at 40 uM for 30 mins followed by irradiation with 100 J/cm'2 laser light using SYTO9 staining by confocal laser scanning microscopy; type: functional, organism-based
# Outline: (§1)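 Biofilms were grown 16 h at 37°C on glass coverslips, plasma-coated for S. aureus, and treated with 40 μM TBO for 30 min in the dark, then left dark or irradiated at 640 nm to 100 or 200 J/cm². They were stained with SYTO9/propidium iodide (1 μl of each stock per 3 ml PBS) for 15 min at 22°C in the dark and imaged by confocal microscopy. Red = membrane-damaged/dead, green = viable.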
# Staphylococcus aureus [2] = assay: Phototoxicity against Staphylococcus aureus isolate LP grown as biofilms assessed as dead cells incubated at 40 uM for 30 mins in dark using SYTO9 staining by confocal laser scanning microscopy; type: functional, organism-based; outline: as §1
# Staphylococcus aureus [3] = assay: Phototoxicity against Staphylococcus aureus isolate LP grown as biofilms assessed as reduction in adherent bacterial count incubated at 40 uM for 30 mins followed by irradiation with 100 J/cm'2 laser light by scanning electron microscopy; type: functional, organism-based
# Outline: (§2)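 Biofilms were grown on Thermanox coverslips in TSB, precoated with 20% human plasma for S. aureus, and incubated with 40 μM TBO for 30 min in the dark, either unirradiated or irradiated at 100 J/cm². They were washed, fixed in 2.5% glutaraldehyde/0.1 M cacodylate pH 7.2 for 1 h at 4°C, ethanol-dehydrated, critical-point dried, and gold-coated. SEM was at ×1,000.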
# [4] = system: Staphylococcus epidermidis; assay: Phototoxicity against Staphylococcus epidermidis 1457 grown as biofilms assessed as reduction in adherent bacterial count incubated at 40 uM for 30 mins followed by irradiation with 100 J/cm'2 laser light by scanning electron microscopy in presence of TEDTA pretreated for 1 hr; type: functional, organism-based
# Outline: (§3)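 Thermanox coverslip biofilms (plasma-precoated for S. aureus) were pretreated with 20 mM TEDTA for 1 h, given 40 μM TBO for 30 min in the dark, and irradiated at 100 J/cm². They were then fixed in glutaraldehyde/cacodylate, dehydrated in graded ethanol, critical-point dried, gold-coated, and imaged by SEM at ×1,000.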
# Staphylococcus aureus [5] = assay: Phototoxicity against Staphylococcus aureus isolate LP grown as biofilms incubated at > 40 uM followed by irradiation with 1 to 200 J/cm2 laser light; type: functional, organism-based
# Outline: (§4)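 Biofilms were grown 16 h at 37°C in TSB + 0.25% glucose, with plasma-coated wells for S. aureus. They were then incubated with TBO (10–80 μM tested) in the dark for 30 min at 37°C and irradiated with a 640 nm diode laser, 1-cm spot, 42 mW/cm², at varied light doses. Cells were scraped, sonicated, serially diluted, and plated. Surviving fraction is CFU (TBO + light)/CFU (TBO alone). Duplicate biofilms, three experiments.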
# [6] = system: Staphylococcus epidermidis; assay: Phototoxicity against Staphylococcus epidermidis 1457 grown as biofilms assessed as appearance of large cellular aggregates surrounded by extracellular matrix incubated at 40 uM for 30 mins in dark by scanning electron microscopy; type: functional, organism-based; outline: as §2
# Staphylococcus aureus [7] = assay: Phototoxicity against Staphylococcus aureus isolate LP grown as biofilms assessed as decrease in survival incubated at 40 uM followed by irradiation with 1 to 200J/cm2 laser light; type: functional, organism-based; outline: as §4
# Staphylococcus aureus [8] = assay: Phototoxicity against Staphylococcus aureus isolate LP grown as biofilms assessed as dead cells incubated at 40 uM for 30 mins followed by irradiation with 100 J/cm'2 laser light using SYTO9 staining by confocal laser scanning microscopy; type: functional, organism-based; outline: as §1
# Staphylococcus aureus [9] = assay: Phototoxicity against Staphylococcus aureus isolate LP grown as biofilms assessed as dead cells incubated at 40 uM for 30 mins in dark using SYTO9 staining by confocal laser scanning microscopy in presence of TEDTA pretreated for 1 hr; type: functional, organism-based
# Outline: (§5)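 Coverslip biofilms (plasma-coated for S. aureus) were pretreated with 20 mM TEDTA for 1 h and exposed to 40 μM TBO for 30 min in the dark. They were stained with SYTO9 plus propidium iodide for 15 min at 22°C in the dark and examined by confocal laser scanning microscopy for red (dead) versus green (viable) cells.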
# Staphylococcus aureus [10] = assay: Antimicrobial activity against Staphylococcus aureus isolate LP grown as biofilms at 40 uM incubated in dark for 30 mins; type: functional, organism-based
# Outline: (§6)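 Biofilms grown 16 h at 37°C in polystyrene wells from overnight TSB cultures diluted in TSB + 0.25% glucose (S. epidermidis 1:200, S. aureus 1:50, S. aureus wells precoated with 20% human plasma). TBO in PBS added, kept dark 30 min at 37°C, no light. Biofilms scraped, sonicated, vortexed, and plated on TSB agar. CFU counted after 24 h at 37°C in the dark and compared with PBS-only controls.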
# [11] = system: Staphylococcus epidermidis; assay: Antimicrobial activity against Staphylococcus epidermidis 1457 grown as biofilms at 40 uM incubated in dark for 30 mins; type: functional, organism-based; outline: as §6
# [12] = system: Staphylococcus epidermidis; assay: Phototoxicity against Staphylococcus epidermidis 1457 grown as biofilms incubated at > 40 uM followed by irradiation with 1 to 200 J/cm2 laser light; type: functional, organism-based; outline: as §4
# [13] = system: Staphylococcus epidermidis; assay: Phototoxicity against Staphylococcus epidermidis 1457 grown as biofilms assessed as dead cells incubated at 40 uM for 30 mins in dark using SYTO9 staining by confocal laser scanning microscopy; type: functional, organism-based; outline: as §1
# [14] = Ratio of phototoxicity against Staphylococcus aureus isolate LP grown as biofilms to phototoxicity against Staphylococcus epidermidis 1457; type: functional
# Outline: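 Cell survival for each species was derived as CFU (TBO + light)/CFU (TBO alone) after biofilms were incubated with 40 μM TBO for 30 min in the dark and irradiated with a 640 nm diode laser at 42 mW/cm², compared at 25 J/cm². Unpaired two-sided t test.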
# Staphylococcus aureus [15] = assay: Phototoxicity against Staphylococcus aureus isolate LP grown as biofilms assessed as dead cells incubated at 40 uM for 30 mins followed by irradiation with 200 J/cm'2 laser light using propidium iodide staining by confocal laser scanning microscopy; type: functional, organism-based; outline: as §1
# [16] = system: Staphylococcus epidermidis; assay: Phototoxicity against Staphylococcus epidermidis 1457 grown as biofilms assessed as reduction in adherent bacterial count incubated at 40 uM for 30 mins followed by irradiation with 100 J/cm'2 laser light by scanning electron microscopy; type: functional, organism-based; outline: as §2
# [17] = system: Staphylococcus epidermidis; assay: Phototoxicity against Staphylococcus epidermidis 1457 grown as biofilms assessed as log reduction in survival fraction incubated at 40 uM for 30 mins followed by irradiation with 100 J/cm'2 laser light in presence of TEDTA pretreated for 1 hr; type: functional
# Outline: (§7)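 Biofilms were pretreated with 20 mM TEDTA in PBS for 1 h. They were then given 40 μM TBO, 30 min in the dark at 37°C, and 640 nm laser at 42 mW/cm² to 100 J/cm². Colony counts were made after scraping, sonication, and plating. Controls: TEDTA+TBO without light, TEDTA alone, and untreated. Survival was compared with TBO + light without TEDTA using an unpaired two-sided t test.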
# Staphylococcus aureus [18] = assay: Phototoxicity against Staphylococcus aureus isolate LP grown as biofilms assessed as appearance of large cellular aggregates surrounded by extracellular matrix incubated at 40 uM for 30 mins in dark by scanning electron microscopy; type: functional, organism-based; outline: as §2
# [19] = system: Staphylococcus epidermidis; assay: Phototoxicity against Staphylococcus epidermidis 1457 grown as biofilms assessed as dead cells incubated at 40 uM for 30 mins followed by irradiation with 200 J/cm'2 laser light using propidium iodide staining by confocal laser scanning microscopy; type: functional, organism-based; outline: as §1
# [20] = system: Staphylococcus epidermidis; assay: Phototoxicity against Staphylococcus epidermidis 1457 grown as biofilms assessed as decrease in survival incubated at 40 uM followed by irradiation with 1 to 200 J/cm2 laser light; type: functional, organism-based; outline: as §4
# [21] = system: Staphylococcus epidermidis; assay: Phototoxicity against Staphylococcus epidermidis 1457 grown as biofilms assessed as dead cells incubated at 40 uM for 30 mins in dark using SYTO9 staining by confocal laser scanning microscopy in presence of TEDTA pretreated for 1 hr; type: functional, organism-based; outline: as §5
# Staphylococcus aureus [22] = assay: Phototoxicity against Staphylococcus aureus isolate LP grown as biofilms assessed as reduction in adherent bacterial count incubated at 40 uM for 30 mins followed by irradiation with 100 J/cm'2 laser light by scanning electron microscopy in presence of TEDTA pretreated for 1 hr; type: functional, organism-based; outline: as §3
# Staphylococcus aureus [23] = assay: Increase in phototoxicity against Staphylococcus aureus isolate LP grown as biofilms incubated at 40 uM for 30 mins followed by irradiation with 100 J/cm'2 laser light in presence of TEDTA pretreated for 1 hr; type: functional, organism-based; outline: as §7
structure (smiles),measurement,setting,value
Cc1cc2nc3ccc(N(C)C)cc3[s+]c2cc1N.[Cl-] [TOLONIUM CHLORIDE],Activity,[1],inactive
same,Activity,Staphylococcus aureus [2],inactive
same,Activity,Staphylococcus aureus [3],Active
same,Activity,[4],Active
same,Activity,Staphylococcus aureus [5],Active
same,Activity,[6],Active
same,Activity,Staphylococcus aureus [7],Active
same,Activity,Staphylococcus aureus [8],inactive
same,Activity,Staphylococcus aureus [9],Active
same,Activity,Staphylococcus aureus [10],inactive
same,Activity,[11],inactive
same,Activity,[12],Active
same,Activity,[13],inactive
same,Ratio,[14],10
same,Activity,Staphylococcus aureus [15],Active
same,Activity,[16],Active
same,Activity,[17],1
same,Activity,Staphylococcus aureus [18],Active
same,Activity,[19],Active
same,Activity,[20],Active
same,Activity,[21],Active
same,Activity,Staphylococcus aureus [22],Active
same,Activity,Staphylococcus aureus [23],inactive
